Source: ChEMBL document CHEMBL1146388, “1-Arylpiperazinyl-4-cyclohexylamine derived isoindole-1,3-diones as potent and selective alpha-1a/1d adrenergic receptor ligands” (Bioorg Med Chem Lett, 2007)

Legend:
[1] = target: Adrenergic receptors; alpha-1 A & B (Homo sapiens) (UniProt P35348+P35368); experiment: Selectivity ratio, Ki for human adrenergic alpha-1b receptor to Ki for human adrenergic alpha-1a receptor; format: protein assay
Outline: (§1)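 Competition binding against 125I-HEAT on COS cell membranes expressing cloned human α1a-, α1b- or α1d-adrenergic receptor. Affinities are reported as Ki (nM). Selectivity is expressed as Ki(α1b)/Ki(α1a) and Ki(α1b)/Ki(α1d).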

Homo sapiens = organism: Homo sapiens; experiment: Selectivity ratio, Ki for human adrenergic alpha-1b receptor to Ki for human adrenergic alpha-1d receptor; outline: as §1
[2] = target: T1, Alpha-1A adrenergic receptor (Homo sapiens, UniProt P35348); experiment: Displacement of [125]HEAT from human adrenergic alpha-1a receptor expressed in COS cells
T1 sequence (P35348 whole entry): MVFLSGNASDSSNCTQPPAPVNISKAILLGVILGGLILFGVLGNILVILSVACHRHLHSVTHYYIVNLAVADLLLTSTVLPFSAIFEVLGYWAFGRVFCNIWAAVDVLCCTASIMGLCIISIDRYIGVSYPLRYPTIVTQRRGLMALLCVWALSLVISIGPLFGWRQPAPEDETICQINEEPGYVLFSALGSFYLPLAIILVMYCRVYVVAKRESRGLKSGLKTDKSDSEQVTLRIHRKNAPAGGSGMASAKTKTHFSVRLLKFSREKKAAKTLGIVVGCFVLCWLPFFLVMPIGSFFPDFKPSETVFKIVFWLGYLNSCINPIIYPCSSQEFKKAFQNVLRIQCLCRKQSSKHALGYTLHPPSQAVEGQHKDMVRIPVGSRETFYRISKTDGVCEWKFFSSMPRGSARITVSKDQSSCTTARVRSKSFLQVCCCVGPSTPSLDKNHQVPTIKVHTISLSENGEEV

[3] = target: T2, Alpha-1D adrenergic receptor (Homo sapiens, UniProt P25100); experiment: Displacement of [125]HEAT from human adrenergic alpha-1d receptor expressed in COS cells
T2 sequence (P25100 whole entry): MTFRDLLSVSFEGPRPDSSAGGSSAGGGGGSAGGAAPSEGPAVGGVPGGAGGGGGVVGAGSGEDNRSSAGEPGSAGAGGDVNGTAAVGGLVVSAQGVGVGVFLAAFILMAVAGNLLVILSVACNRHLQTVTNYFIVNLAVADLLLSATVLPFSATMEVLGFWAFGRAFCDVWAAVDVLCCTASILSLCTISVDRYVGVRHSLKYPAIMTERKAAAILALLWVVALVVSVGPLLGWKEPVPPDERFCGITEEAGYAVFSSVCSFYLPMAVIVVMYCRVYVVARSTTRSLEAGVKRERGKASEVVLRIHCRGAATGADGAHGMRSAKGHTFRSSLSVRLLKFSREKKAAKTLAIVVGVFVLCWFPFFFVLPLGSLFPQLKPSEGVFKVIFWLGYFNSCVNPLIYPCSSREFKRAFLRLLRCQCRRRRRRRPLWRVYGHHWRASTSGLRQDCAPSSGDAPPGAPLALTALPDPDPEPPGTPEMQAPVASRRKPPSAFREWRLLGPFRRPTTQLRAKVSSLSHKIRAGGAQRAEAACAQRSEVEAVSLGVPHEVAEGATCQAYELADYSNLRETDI

[4] = target: T3, Alpha-1B adrenergic receptor (Homo sapiens, UniProt P35368); experiment: Displacement of [125]HEAT from human adrenergic alpha-1b receptor expressed in COS cells
T3 sequence (P35368 whole entry): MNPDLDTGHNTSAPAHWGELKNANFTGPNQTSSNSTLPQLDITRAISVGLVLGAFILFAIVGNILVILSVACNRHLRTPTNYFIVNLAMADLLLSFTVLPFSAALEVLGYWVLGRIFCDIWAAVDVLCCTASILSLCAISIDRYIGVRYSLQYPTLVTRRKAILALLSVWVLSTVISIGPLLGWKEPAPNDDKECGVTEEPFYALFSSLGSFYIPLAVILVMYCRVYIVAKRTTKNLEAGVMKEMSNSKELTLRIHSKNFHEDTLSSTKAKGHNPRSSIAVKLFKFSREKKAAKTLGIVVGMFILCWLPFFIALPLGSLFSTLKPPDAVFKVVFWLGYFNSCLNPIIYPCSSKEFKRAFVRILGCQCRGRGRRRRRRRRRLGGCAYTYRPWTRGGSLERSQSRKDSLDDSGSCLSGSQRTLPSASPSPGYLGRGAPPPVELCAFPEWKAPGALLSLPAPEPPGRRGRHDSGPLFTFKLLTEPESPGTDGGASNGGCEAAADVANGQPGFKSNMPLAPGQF

Row | Ratio Ki [1] | Ratio Ki (Homo sapiens) | Ki [2] [nM] | Ki [3] [nM] | Ki [4] [nM] | Structure (SMILES)
1 | 56 | 30 | 0.8 | 1.5 |  | CC(C)Oc1ccccc1N1CCN(C2CCC(N3C(=O)c4cccnc4C3=O)CC2)CC1 (stereo not drawn)
2 | 56 | 28 | 0.4 | 0.8 |  | CC(C)Oc1ccccc1N1CCN(C2CCC(N3C(=O)c4ccncc4C3=O)CC2)CC1 (stereo not drawn)
3 | 401 | 3610 |  | 0.3 |  | CC(C)Oc1ccccc1N1CCN(C2CCC(N3C(=O)c4cc(Cl)c(Cl)cc4C3=O)CC2)CC1 (stereo not drawn)
4 | 8 | 75 | 1.8 | 0.2 | 15 | CC(C)Oc1ccccc1N1CCN(C2CCC(N3C(=O)c4ccc5ccccc5c4C3=O)CC2)CC1 (stereo not drawn)
5 | 109 | 136 |  |  |  | CC(C)Oc1ccccc1N1CCN(C2CCC(N3C(=O)c4c(F)c(F)c(F)c(F)c4C3=O)CC2)CC1 (stereo not drawn)
6 |  |  | 0.2 | 0.09 | 18 | CC(C)Oc1ccccc1N1CCN(C2CCC(N3C(=O)c4cccc(F)c4C3=O)CC2)CC1 (stereo in doubt; 6c) [listing 1 of 2 here]
7 | 90 | 200 |  |  |  | CC(C)Oc1ccccc1N1CCN(C2CCC(N3C(=O)c4cccc(F)c4C3=O)CC2)CC1 (stereo in doubt; 6c) [listing 2 of 2 here]
8 |  |  | 1 | 14.9 | 127 | CC(C)Oc1ccccc1N1CCN(C2CCC(N3C(=O)c4cccc(F)c4C3=O)CC2)CC1 (stereo in doubt; 6d) [listing 1 of 2 here]
9 | 127 | 9 |  |  |  | CC(C)Oc1ccccc1N1CCN(C2CCC(N3C(=O)c4cccc(F)c4C3=O)CC2)CC1 (stereo in doubt; 6d) [listing 2 of 2 here]
10 |  |  | 15 | 16.4 | 269 | CC(C)Oc1ccccc1N1CCN(C2CCC(N3C(=O)c4ccc5ccc(F)cc5c4C3=O)CC2)CC1 (stereo in doubt; 6f) [listing 1 of 2 here]
11 | 18 | 16 |  |  |  | CC(C)Oc1ccccc1N1CCN(C2CCC(N3C(=O)c4ccc5ccc(F)cc5c4C3=O)CC2)CC1 (stereo in doubt; 6f) [listing 2 of 2 here]
12 |  |  | 3.9 | 0.5 | 46.5 | CC(C)Oc1ccccc1N1CCN(C2CCC(N3C(=O)c4ccc5ccc(F)cc5c4C3=O)CC2)CC1 (stereo in doubt; 6g) [listing 1 of 2 here]
13 | 12 | 93 |  |  |  | CC(C)Oc1ccccc1N1CCN(C2CCC(N3C(=O)c4ccc5ccc(F)cc5c4C3=O)CC2)CC1 (stereo in doubt; 6g) [listing 2 of 2 here]
